Bioassay records deposited in PubChem BioAssay by several laboratories.
Sampled rows, rich in hits. Any-hit rate of the full collection: about 1.7%.
STEP inh = STEP phosphatase inhibitors, primary screen, biochemical, fluorescence intensity, uHTS | recombinant STEP, OMFP fluorogenic substrate | inhibition, % at 20 µM | hit rate 0.25% among 360,000 | AID 588621, 2011;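 active means inhibition at 20 µM, scaled per plate between control wells, above about 37%, limit read from the data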;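 further: 0% = DMSO with enzyme and substrate and 100% = substrate only without enzyme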
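medium = Bis-Tris buffer pH 6.0, 2.5 mM DTT, 0.005% Tween 20 | test system = STEP (striatal-enriched tyrosine phosphatase) enzyme, cell-free | measure = normalized % inhibition | compound dosing = 20 µM, 1% DMSO | also added = 25 µM OMFP | schedule = reaction 20 min, ambient temperature | measured by = fluorescence read at 480 nm ex / 540 nm em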
DNMT1 block = human DNMT1 methyltransferase inhibitors, primary screen, biochemical, molecular beacon, fluorescence, HinP1I cleavage, uHTS | DNA (cytosine-5)-methyltransferase 1 (Homo sapiens), P26358 | inhibition (reported as % activation of signal), % at 10 µM | hit rate 0.83% among 360,000 | AID 588458, 2011; in the data active means inhibition above about 50%
Target sequence (P26358 504-1616 limits assumed): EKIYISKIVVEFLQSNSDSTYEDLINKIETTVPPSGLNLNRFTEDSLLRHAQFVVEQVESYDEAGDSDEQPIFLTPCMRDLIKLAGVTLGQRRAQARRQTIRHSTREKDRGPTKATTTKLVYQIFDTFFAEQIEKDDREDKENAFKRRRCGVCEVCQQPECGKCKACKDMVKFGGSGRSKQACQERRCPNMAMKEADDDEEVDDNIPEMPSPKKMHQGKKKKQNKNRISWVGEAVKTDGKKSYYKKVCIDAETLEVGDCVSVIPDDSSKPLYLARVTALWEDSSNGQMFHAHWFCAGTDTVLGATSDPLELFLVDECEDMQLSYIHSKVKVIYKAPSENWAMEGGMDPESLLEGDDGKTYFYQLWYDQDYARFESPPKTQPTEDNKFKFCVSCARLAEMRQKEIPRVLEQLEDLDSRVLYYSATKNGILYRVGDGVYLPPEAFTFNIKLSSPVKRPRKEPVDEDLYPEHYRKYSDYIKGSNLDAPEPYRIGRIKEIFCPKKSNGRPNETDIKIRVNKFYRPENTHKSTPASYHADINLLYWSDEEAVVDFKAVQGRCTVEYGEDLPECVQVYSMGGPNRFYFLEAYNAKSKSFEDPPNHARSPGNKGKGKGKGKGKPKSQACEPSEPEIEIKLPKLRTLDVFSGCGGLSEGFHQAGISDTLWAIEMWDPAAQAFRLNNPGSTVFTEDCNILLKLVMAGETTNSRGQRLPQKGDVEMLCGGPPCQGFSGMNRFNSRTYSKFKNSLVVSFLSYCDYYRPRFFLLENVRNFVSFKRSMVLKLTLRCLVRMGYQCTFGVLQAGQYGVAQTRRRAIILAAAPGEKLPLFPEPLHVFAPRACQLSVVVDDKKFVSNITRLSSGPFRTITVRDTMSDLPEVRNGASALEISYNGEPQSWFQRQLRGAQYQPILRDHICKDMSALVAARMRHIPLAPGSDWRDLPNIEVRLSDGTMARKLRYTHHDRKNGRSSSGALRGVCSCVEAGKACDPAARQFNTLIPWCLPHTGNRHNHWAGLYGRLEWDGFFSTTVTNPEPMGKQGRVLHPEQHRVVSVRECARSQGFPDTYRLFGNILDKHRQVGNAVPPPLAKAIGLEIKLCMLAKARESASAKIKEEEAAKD
Casp6 inh = human caspase-6 inhibitors, primary screen, biochemical, VEID-R110 fluorescence, single point, set 2 | P55212 | purified caspase-6, Z-VEID-R110 cleavage fluorescence | inhibition, % at 12.5 µM | hit rate 0.53% among 350,000;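 active means mean inhibition across replicates at least about 35%, with every replicate also reaching that limit, limit read from the data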;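 further: 0% = median of neutral control wells and 100% = no fluorescence left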
LMPTP block = LMPTP phosphatase inhibitors, primary screen, biochemical, fluorescence intensity, uHTS; Low molecular weight phosphotyrosine protein phosphatase (Homo sapiens), P24666; recombinant LMPTP-A, OMFP fluorogenic substrate; inhibition, % at 20 µM; hit rate 0.22% among 360,000; AID 651560, 2012;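 active means compounds that cut the enzyme signal by at least half of the control window in the single-dose screen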;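 further: plate controls were DMSO wells with enzyme plus substrate for no effect and substrate without enzyme for full effect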
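test system = LMPTP-A | amount = 0.625 nM LMPTP-A final | reagent = fluorogenic phosphatase substrate OMFP at 400 µM final | incubation = 50 min at room temperature | benchmarks = no-enzyme low control, uninhibited high control | medium = Bis-Tris pH 6.0, DTT, detergent | signal = fluorescence intensity of OMFP turnover product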
Scp-1 inhibitor = Scp-1 phosphatase inhibitors, primary screen, biochemical, colorimetric, uHTS. AID 493091, 2011. Carboxy-terminal domain RNA polymerase II polypeptide A small phosphatase 1 (Homo …. Recombinant Scp1, phosphopeptide, malachite green phosphate absorbance. hit rate 0.88% among 340,000. inhibition, % at 20 µM;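 active means inhibition above about 50% at 20 µM, limit read from the data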;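 further: plate controls were DMSO wells with enzyme for no effect and wells lacking enzyme for full effect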
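Test system: SCP-1 phosphatase catalytic domain, residues 76-261; measured by: colorimetric phosphate reagent with accelerator and stabiliser, absorbance at 630 nm; timing: enzyme reaction 45 min at room temperature, colour 5 min, stabilisation 30 min; also added: Phosphorylated 17-residue peptide substrate; compound dosing: one concentration, 20 µM, with 1.0% DMSO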
SUMO1-SIM PPI = modulators of SUMO1 protein-protein interactions, primary screen, biochemical, uHTS; SUMO1 binding to a labelled peptide, TR-FRET, 1 h; inhibition, % at 20 µM; hit rate 0.33% among 360,000; AID 602429, 2012; in the data active means inhibition above about 37%
DNMT1 interf DR = spectral interference with molecular beacon fluorescence, dose response, artefact control for DNMT1 inhibitor project, biochemical, fluorescent molecular beacon. IC50, µM. shares compounds with DNMT1 block. spectral interference counter-screen. 200 tested, under 10 active; call rule not given here
DNMT1 inh conf = DNMT1 methyltransferase inhibitor retest, confirmation, biochemical, molecular beacon, fluorescence, single concentration. inhibition, % at 10 µM. DNMT1 molecular beacon HinP1I cleavage. AID 602385, 2012. hit rate 8% among 2,300. shares compounds with DNMT1 block;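 active means average inhibition of at least 30% in the single-concentration confirmation test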
DNMT1 interf = shows spectral interference in the DNMT1 beacon assay | shares compounds with DNMT1 block | DNMT1 molecular beacon spectral interference counterscreen, fluorescence 485/520 | activation (fluorescence interference), % at 10 µM | hit rate 1% among 2,300 | AID 602387;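 active means activation of at least 30% at 10 µM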;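 further: DNMT1 catalytic domain with a HinP1I cleavage step and a FAM/dabcyl DNA beacon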
Numbers without * were called inactive; . = not tested or not shown.

SMILES | STEP inh | DNMT1 block | Casp6 inh | LMPTP block | Scp-1 inhibitor | SUMO1-SIM PPI | DNMT1 inh conf | DNMT1 interf | others
CN(Cc1cnccn1)C(=O)CC1C(=O)NCCN1Cc1ccc(F)cc1Cl (stereo not given) | -0.6 | -1.0 | -0.2 | -0.4 | -1.6 | -3.0 | . | .
C[C@H](CO)N1C[C@H](C)[C@@H](CN(C)C(=O)Nc2ccccc2)Oc2ccc(NC(=O)NC3CCCCC3)cc2C1=O | 1.7 | 0.7 | 0.3 | 0.3 | 1.9 | 7.1 | . | .
O=C1CCCc2nc(N3CCN(Cc4ccccc4)CC3)ncc21 | 1.4 | 4.8 | . | 1.6 | -7.0 | -0.8 | . | .
CO[C@H]1CN(C)C(=O)c2ccc(NC(=O)c3cc(C)on3)cc2OC[C@@H](C)N(C(=O)C2CC2)C[C@H]1C | . | . | 6.5 | . | . | . | . | .
O=C(COC(=O)c1ccccc1Oc1ccccc1)NCc1ccco1 | -2.0 | 55.3* | . | -0.3 | 69.9* | 1.5 | 9.7 | 4.3
COc1ccc(S(=O)(=O)NCc2ccc3c(c2)cc(C)n3C)cc1 | 2.5 | 59.2* | 1.8 | 36.0 | -6.5 | -20.1 | 0.4 | 14.6
O=C(NNC(=O)C1CCC1)c1ccc(Cl)cc1 | -0.9 | 5.1 | 0.6 | 1.0 | 1.1 | 0.4 | . | .
COc1ccc(C2C(C(=O)c3ccccc3)=C(C)Nc3nc4ccccc4n32)cc1OC (stereo not given) | 3.1 | 58.9* | -3.8 | -1.7 | -0.2 | 0.6 | -0.1 | 1.4
O=C(Nc1ccc(Cl)cc1)Nc1cccnc1 | -3.2 | -1.5 | -1.0 | 1.1 | -0.1 | -0.5 | . | .
COc1ccc(OC)c(-c2csc3nnc(SCC(=O)Nc4ccc(NC(C)=O)cc4)n23)c1 | 1.9 | -4.2 | -4.0 | -0.1 | 0.2 | 4.0 | . | .
CC1CCCC(NC(=O)CN(C)S(=O)(=O)c2cccc3cccnc23)C1C (stereo not given) | 0.6 | 1.3 | 8.8 | 0.5 | 48.3 | 2.3 | . | .
Cc1ccc(C(=O)Nc2cccc(C(F)(F)F)c2)cc1NC(=O)c1ccno1 | -2.6 | -3.8 | -1.9 | -0.3 | -4.4 | 3.1 | . | .
Cc1ccc(S(=O)(=O)N2C[C@@]3(O)Cn4c(=O)ccc(=O)n4C[C@@]3(OC(=O)NCC3CCCCC3)C2)cc1 | . | . | 4.2 | 0.6 | . | 2.2 | . | .
COc1ccc(C(=O)Nc2ccc(C)cn2)c(OC)c1 | 1.2 | 73.8* | . | -1.1 | -9.0 | 7.0 | 1.4 | 3.0
COc1ccccc1CNC(=O)COC(=O)c1cc(C)nc2ccccc12 | -4.3 | -1.0 | -0.3 | -0.1 | -0.2 | -14.9 | . | .
Cc1ccc(N=Cc2c(O)[nH]c3ccccc23)c([N+](=O)[O-])c1 | 0.6 | 59.0* | 7.2 | 10.2 | -4.5 | -19.4 | 2.5 | 2.1
CCC1(c2ccccc2)NC(=O)N(CC(=O)N(C)CC(=O)Nc2cccc(OC)c2)C1=O (stereo not given) | -1.5 | -1.7 | 4.3 | -1.7 | -3.9 | 6.3 | . | .
Cc1cccc2c(SCC(=O)NCC3CCCO3)nc(-c3ccc(F)cc3)nc12 (stereo not given) | -2.0 | 46.7 | . | -1.5 | -0.4 | -1.6 | 4.8 | -4.5
O=C(N/N=C/c1ccc(OC(=O)c2ccc(Br)cc2)cc1)c1ccncc1 | 14.8 | 57.2* | 0.3 | 1.3 | 7.0 | -2.8 | 6.1 | 2.1
O=C(NN1C(=O)C2CC=C(Cl)CC2C1=O)c1ccncc1 (stereo not given) | 4.2 | 58.3* | 46.8* | -1.9 | 15.6 | 9.0 | 1.4 | 1.4
O=C(NN=Cc1ccc(F)cc1)c1ccccc1NS(=O)(=O)c1cccs1 | 1.3 | -1.1 | -0.2 | -1.5 | -2.2 | 2.5 | . | .
O=C(CSc1ncccn1)Nc1cccc(S(=O)(=O)N2CCOCC2)c1 | -3.1 | -2.6 | -5.7 | -0.7 | -3.9 | 1.5 | . | .
Cc1nn(CCc2nn[nH]n2)c2nc(C(F)(F)F)cc(C(F)(F)F)c12 | -5.5 | 1.1 | . | 1.4 | -6.9 | 0.8 | . | .
O=C(Cc1nnc(NC(=O)Nc2ccc(Cl)cc2)s1)NCc1ccccc1 | -0.1 | 48.2 | 4.5 | -0.6 | 0.0 | 1.2 | 0.6 | 3.5
CC(C)NC(=O)Nc1ccc2c(c1)C(=O)N([C@H](C)CO)C[C@H](C)[C@@H](CN(C)Cc1ccc(C(=O)O)cc1)OCCCC[C@H](C)O2 | . | . | -2.6 | . | . | . | . | .
SMILES | STEP inh | DNMT1 block | Casp6 inh | LMPTP block | Scp-1 inhibitor | SUMO1-SIM PPI | DNMT1 inh conf | DNMT1 interf | others
COC(=O)c1ccc(NC(=O)CCN2CCOCC2)cc1 | 1.4 | 91.8* | -2.0 | -1.2 | -1.2 | -3.8 | 2.0 | 2.8
CC(C)CC(=O)O/N=C1\C(=O)N(c2ccccc2)c2ccccc21 | -5.0 | 4.7 | . | -1.2 | -11.9 | -13.6 | . | .
COc1ccc(NC(=O)CSCC(=O)N2CCN(c3cccc(C(F)(F)F)c3)CC2)cc1 | -1.8 | 0.2 | 0.8 | 1.9 | -6.8 | 5.9 | . | .
Cc1ccc(Cl)cc1NC(=O)COC(=O)C1CCCC1 | -1.7 | 54.9* | . | -1.3 | -0.4 | -4.0 | 2.6 | 0.6
O=C1CCCC2=C1C(c1ccco1)Nc1ccc3ccccc3c12 (stereo not given) | 3.8 | 103.2* | . | 12.4 | 74.0* | 14.6 | 50.3* | -5.2 | DNMT1 interf DR=>99
O=C(O)c1ccc2nc(-c3ccco3)c(-c3ccco3)nc2c1 | 33.5 | 99.7* | 71.6* | 6.3 | 47.0 | 39.6* | 4.7 | 1.8
Cc1cc2cc(CNC(=S)NC3CCCCC3)ccc2n1C | 2.7 | 63.0* | -1.3 | 5.5 | 4.0 | -6.8 | 5.8 | 5.8
COc1ccc(C(=O)NCC2COc3ccccc3O2)cc1S(=O)(=O)N1CCOCC1 (stereo not given) | -0.1 | -1.6 | -1.0 | -0.4 | -7.7 | -4.8 | . | .
CC(=O)c1sc2nc(-c3ccco3)ccc2c1N | 15.1 | 67.3* | 64.1* | 20.2 | 79.1* | 28.6 | 4.9 | 7.5
Cc1cccc(NC(=O)CSc2cc(C)c(C#N)c3nc4ccccc4n23)c1 | 3.4 | 52.3* | 3.3 | 2.3 | 0.2 | -19.7 | 18.8 | 2.6
O=P(CCO)(c1ccccc1)c1ccccc1 | 0.4 | -0.8 | 3.0 | -0.2 | -5.0 | 0.7 | . | .
O=C(NCc1ccc2c(c1)OCO2)C1CCN(C(=O)Nc2ccc(Cl)cc2)CC1 | 1.3 | 74.6* | . | -0.8 | -3.5 | -0.5 | 5.7 | 1.4
